{"source": "ChEMBL document CHEMBL4665832", "about": "“Benzylidene thiazolidinediones: Synthesis, in vitro investigations of antiproliferative mechanisms and in vivo efficacy determination in combination with Imatinib” (Bioorg Med Chem Lett, 2020)", "key": {"[1]": {"test": "Cytotoxicity against hepatocytes (unknown origin) assessed as cell growth by MTT assay relative to control", "type": "cell-based, Hepatocyte", "design": "concentration or dose not given beside the values"}, "[2]": {"test_system": "HL-60", "test": "Antiproliferative activity against human HL-60 cells assessed as cell growth inhibition", "type": "functional", "how_it_was_run": "(§1)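 Cell lines screened for growth inhibition and GI₅₀ derived. Each value is the mean of 3 independent experiments.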"}, "[3]": {"test_system": "Jurkat", "test": "Antiproliferative activity against human Jurkat cells assessed as cell growth inhibition", "type": "functional", "how_it_was_run": "as §1"}, "[4]": {"test_system": "MOLT-4", "test": "Antiproliferative activity against human MOLT-4 cells assessed as cell growth inhibition", "type": "functional", "how_it_was_run": "as §1"}, "[5]": {"test_system": "U-937", "test": "Antiproliferative activity against human U-937 cells assessed as cell growth inhibition", "type": "functional", "how_it_was_run": "as §1"}, "[6]": {"test_system": "DU-145", "test": "Antiproliferative activity against human DU-145 cells assessed as cell growth inhibition", "type": "functional", "how_it_was_run": "as §1"}, "[7]": {"test_system": "MDA-MB-435", "test": "Antiproliferative activity against human MDA-MB-435 cells assessed as cell growth inhibition", "type": "functional", "how_it_was_run": "as §1"}, "[8]": {"test_system": "HOP-62", "test": "Antiproliferative activity against human HOP-62 cells assessed as cell growth inhibition", "type": "functional", "how_it_was_run": "as §1"}, "[9]": {"test_system": "PC-3", "test": "Antiproliferative activity against human PC-3 cells assessed as cell growth inhibition", "type": "functional", "how_it_was_run": "as §1"}, "[10]": {"test_system": "MCF7", "test": "Antiproliferative activity against human MCF7 cells assessed as cell growth inhibition", "type": "functional", "how_it_was_run": "as §1"}, "[11]": {"test_system": "K562", "test": "Antiproliferative activity against human K562 cells assessed as cell growth inhibition", "type": "functional", "how_it_was_run": "as §1"}, "[12]": {"test": "Antiproliferative activity against human GURAV cells assessed as cell growth inhibition", "type": "functional", "how_it_was_run": "as §1"}, "[13]": {"test_system": "KB", "test": "Antiproliferative activity against human KB cells assessed as cell growth inhibition", "type": "functional", "how_it_was_run": "as §1"}, "[14]": {"test_system": "K562", "test": "Cell cycle arrest in human K562 cells assessed as accumulation at G0/G1 phase at 5 uM measured after 24 hrs by flow cytometry analysis", "type": "functional, cell-based", "how_it_was_run": "(§2)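 K562 cells exposed to 5 µM for 24 h, then cell-cycle phase distribution measured by flow cytometry. Untreated cells served as negative control and DMSO as vehicle control. SEM of n = 3. Two-tailed Student's t-test, P < 0.05.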"}, "[15]": {"test_system": "K562", "test": "Cell cycle arrest in human K562 cells assessed as accumulation at S phase at 5 uM measured after 24 hrs by flow cytometry analysis", "type": "functional, cell-based", "how_it_was_run": "as §2"}, "[16]": {"test_system": "K562", "test": "Cell cycle arrest in human K562 cells assessed as accumulation at G2/M phase at 5 uM measured after 24 hrs by flow cytometry analysis", "type": "functional, cell-based", "how_it_was_run": "as §2"}, "[17]": {"test_system": "K562", "test": "Cell cycle arrest in human K562 cells assessed as increase in cells accumulation at G0/G1 phase measured after 24 to 72 hrs by flow cytometry analysis", "type": "functional, cell-based", "details": "dose microM 5-20, time hrs 24-72", "how_it_was_run": "(§3)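 K562 cells exposed to 5, 10 or 20 µM and sampled at 24, 48 and 72 h. Phase distribution (G0/G1, S, G2/M) measured by flow cytometry. Untreated and DMSO vehicle controls. SEM of n = 3. Two-tailed t-test, P < 0.05.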"}, "[18]": {"test_system": "K562", "test": "Cell cycle arrest in human K562 cells assessed as decrease in cells accumulation at S phase measured after 24 to 72 hrs by flow cytometry analysis", "type": "functional, cell-based", "details": "dose microM 5-20, time hrs 24-72", "how_it_was_run": "as §3"}, "[19]": {"test_system": "K562", "test": "Cell cycle arrest in human K562 cells assessed as decrease in cells accumulation at G2/M phase measured after 24 to 72 hrs by flow cytometry analysis", "type": "functional, cell-based", "details": "dose microM 5-20, time hrs 24-72", "how_it_was_run": "as §3"}, "[20]": {"test_system": "K562", "test": "Cell cycle arrest in human K562 cells assessed as increase in cells accumulation at G0/G1 phase at 5 to 20 uM measured by flow cytometry analysis", "type": "functional, cell-based", "details": "dose microM 5-20, time hrs 24-72, TDE = time-dependent effect", "how_it_was_run": "as §3"}, "[21]": {"test_system": "K562", "test": "Cell cycle arrest in human K562 cells assessed as decrease in cells accumulation at S phase at 5 to 20 uM measured by flow cytometry analysis", "type": "functional, cell-based", "details": "dose microM 5-20, time hrs 24-72, TDE = time-dependent effect", "how_it_was_run": "as §3"}, "[22]": {"test_system": "K562", "test": "Cell cycle arrest in human K562 cells assessed as decrease in cells accumulation at G2/M phase at 5 to 20 uM measured by flow cytometry analysis", "type": "functional, cell-based", "details": "dose microM 5-20, time hrs 24-72, TDE = time-dependent effect", "how_it_was_run": "as §3"}, "[23]": {"test_system": "K562", "test": "Downregulation of PCNA expression in human K562 cells at 10 to 20 uM measured after 48 to 72 hrs by Western blot analysis", "type": "functional, cell-based", "details": "dose microM 10-20, time hrs 48-72", "how_it_was_run": "(§4)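 K562 cells treated at 10 or 20 µM for 24, 48 or 72 h. PCNA and cyclin D1 detected by Western blot, bands quantified and normalised to actin. Means of three separate experiments, SD, P < 0.05.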"}, "[24]": {"test_system": "K562", "test": "Induction of apoptosis in human K562 cells assessed as increase in cleaved PARP1 expression at 5 to 20 uM measured after 72 hrs by Western blot analysis", "type": "functional, cell-based", "details": "dose microM 5-20, time 72.0 hrs", "how_it_was_run": "(§5)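 K562 cells treated 72 h at 5, 10 or 20 µM alongside DMSO vehicle control. Cleaved PARP1 and caspase 3 detected by Western blot and normalised to actin. Means of at least two experiments, SD.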"}, "[25]": {"test_system": "K562", "test": "Induction of apoptosis in human K562 cells assessed as increase in activated caspase-3 expression at 5 to 20 uM measured after 72 hrs by Western blot analysis", "type": "functional, cell-based", "details": "dose microM 5-20, time 72.0 hrs", "how_it_was_run": "as §5"}, "[26]": {"test_system": "K562", "test": "Anticancer activity against human K562 cells assessed as cell growth inhibition at 1 uM by MTT assay relative to control", "type": "functional", "details": "read-out: GI", "how_it_was_run": "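K562 cells given imatinib 1 µM or test compound 1 µM alone, or imatinib 1 µM plus test compound 1 µM. Proliferation read by MTT assay and expressed as % inhibition.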"}, "[27]": {"test_system": "K562", "test": "Potentiation of imatinib-induced anticancer activity against human K562 cells assessed as cell growth inhibition at 1 uM by MTT assay (reference value: 71%)", "type": "functional", "details": "read-out: GI"}, "[28]": {"test": "Acute toxicity in po dosed mouse assessed as body weight loss", "type": "organism-based", "details": "in vivo", "how_it_was_run": "(§6)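 Healthy mice were given oral doses that increased over the study period. Each higher dose was given only if the previous dose was well tolerated. All animals were monitored for body weight loss, behavioural changes and mortality to set the maximum tolerated dose.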"}, "[29]": {"test": "Acute toxicity in po dosed mouse assessed as mortality", "type": "organism-based", "details": "in vivo", "how_it_was_run": "as §6"}, "[30]": {"test": "Acute toxicity in po dosed mouse assessed as maximum tolerated dose", "type": "organism-based", "details": "in vivo", "how_it_was_run": "as §6"}, "[31]": {"test_system": "K562", "test": "Potentiation of imatinib-induced antitumor activity against human K562 cells xenografted in mouse assessed as reduction in tumor volume at 100 mg/kg, ip administered for 30 days co-treated with imatinib at 100 mg/kg and measured every day for 30 days", "type": "functional, organism-based", "details": "time 30.0 day", "how_it_was_run": "(§7)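 Mice implanted subcutaneously in the right rear flank with 6 × 10⁶ K562 cells/100 μl in 50% matrigel. Dosed intraperitoneally: compound alone 200 mg/kg, or compound 100 mg/kg plus imatinib 100 mg/kg; controls were imatinib 100 mg/kg and saline. Tumour volume tracked over time, n = 6. Dunnett's test against control.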"}, "[32]": {"test_system": "K562", "test": "Antitumor activity against human K562 cells xenografted in mouse assessed as reduction in tumor volume at 200 mg/kg, ip administered for 30 days and measured every day for 30 days", "type": "functional, organism-based", "details": "time 30.0 day", "how_it_was_run": "as §7"}, "[33]": {"test_system": "K562", "test": "Downregulation of cyclin-D1 expression in human K562 cells at 10 to 20 uM measured after 24 hrs by Western blot analysis", "type": "functional, cell-based", "details": "dose microM 10-20, time 24.0 hrs", "how_it_was_run": "as §4"}, "[34]": {"test_system": "K562", "test": "Downregulation of PCNA expression in human K562 cells at 10 to 20 uM measured after 24 hrs by Western blot analysis", "type": "functional, cell-based", "details": "dose microM 10-20, time 24.0 hrs", "how_it_was_run": "as §4"}}, "note": "The source made the active and inactive calls. No cut-off for these calls is given here.", "data": [{"molecule": "O=C(COc1ccc(/C=C2\\SC(=O)NC2=O)cc1)Nc1cccc(C(F)(F)F)c1", "values": [{"measurement": "viability", "setting": "[1]", "value": "> 70", "unit": "%"}, {"measurement": "GI50", "setting": "[2]", "value": 73.3, "unit": "µM"}, {"measurement": "GI50", "setting": "[3]", "value": 26.5, "unit": "µM"}, {"measurement": "GI50", "setting": "[4]", "value": 47.3, "unit": "µM"}, {"measurement": "GI50", "setting": "[5]", "value": 49.1, "unit": "µM"}, {"measurement": "GI50", "setting": "[6]", "value": 59.2, "unit": "µM"}, {"measurement": "GI50", "setting": "[7]", "value": "> 100", "unit": "µM"}]}, {"molecule": "O=C(COc1ccc(/C=C2\\SC(=O)NC2=O)cc1)Nc1ccc(Cl)cc1C(F)(F)F", "values": [{"measurement": "viability", "setting": "[1]", "value": "> 70", "unit": "%"}, {"measurement": "GI50", "setting": "[8]", "value": "> 100", "unit": "µM"}, {"measurement": "GI50", "setting": "[9]", "value": "> 100", "unit": "µM"}, {"measurement": "GI50", "setting": "[10]", "value": 49.7, "unit": "µM"}, {"measurement": "GI50", "setting": "[11]", "value": 0.23, "unit": "µM"}, {"measurement": "GI50", "setting": "[12]", "value": 86.8, "unit": "µM"}, {"measurement": "GI50", "setting": "[13]", "value": "> 100", "unit": "µM"}, {"measurement": "GI50", "setting": "[2]", "value": 56.7, "unit": "µM"}, {"measurement": "GI50", "setting": "[3]", "value": 28.9, "unit": "µM"}, {"measurement": "GI50", "setting": "[4]", "value": 32.5, "unit": "µM"}, {"measurement": "GI50", "setting": "[5]", "value": 67.5, "unit": "µM"}, {"measurement": "Activity", "setting": "[14]", "value": "Active"}, {"measurement": "Activity", "setting": "[15]", "value": "Active"}, {"measurement": "Activity", "setting": "[16]", "value": "Active"}, {"measurement": "Activity", "setting": "[17]", "value": "Dose-dependent effect"}, {"measurement": "Activity", "setting": "[18]", "value": "Dose-dependent effect"}, {"measurement": "Activity", "setting": "[19]", "value": "Dose-dependent effect"}, {"measurement": "Activity", "setting": "[20]", "value": "Tde"}, {"measurement": "Activity", "setting": "[21]", "value": "Tde"}, {"measurement": "Activity", "setting": "[22]", "value": "Tde"}, {"measurement": "inhibition", "setting": "[23]", "value": "Active"}, {"measurement": "Activity", "setting": "[24]", "value": "Dose-dependent effect"}, {"measurement": "Activity", "setting": "[25]", "value": "Dose-dependent effect"}, {"measurement": "inhibition of growth at 1 µM", "setting": "[26]", "value": 65, "unit": "%"}, {"measurement": "inhibition of growth at 1 µM", "setting": "[27]", "value": 82, "unit": "%"}, {"measurement": "Activity", "setting": "[28]", "value": "Non-Toxic"}, {"measurement": "Activity", "setting": "[29]", "value": "Non-Toxic"}, {"measurement": "MTD", "setting": "[30]", "value": 2000, "unit": "mg/kg"}, {"measurement": "Activity", "setting": "[31]", "value": "Active"}, {"measurement": "Activity", "setting": "[32]", "value": "Active"}, {"measurement": "inhibition", "setting": "[33]", "value": "inactive"}, {"measurement": "inhibition", "setting": "[34]", "value": "inactive"}]}]}
